In one series the test system is L1210. Nature of the series: Compound was evaluated for inhibition dose required to inhibit the growth of L1210 cells in culture. It is filed as functional. The note with it: Mus musculus, read-out: ID50 (the source's name).
Series [1] is described as follows: Solubility at pH 5. The class given is physicochemical. The note with it: buffer. Summed up:
(§1)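 Run at 18 °C in 0.01 M potassium phosphate buffer. A saturated suspension was brought to pH 7.4 with 5 M KOH, held overnight, filtered through 0.22 µm, readjusted and refiltered. For pH 5.0, part of the filtrate was acidified with phosphoric acid and refiltered, then diluted with pH 5.0 buffer if opalescent. Samples were diluted in 0.1 M NaOH and concentration read by UV absorbance at 301.5 nm.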

Series [2] is described as follows: Solubility at pH 7.4. It is filed as physicochemical. The note with it: buffer. Summed up:
as §1

Another series has as its target Thymidylate synthase (Mus musculus, UniProt P07607). Put plainly: Inhibitory concentration of compound to inhibit Thymidylate synthase (TS) in L1210 cells at conc. of 200 uM. It is filed as cell-based. Summed up:
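Partially purified thymidylate synthase from L1210 leukemia cells; the enzyme assay used (±)-5,10-methylenetetrahydrofolate (5,10-CH2-FH4) cofactor at 200 μM.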

pIC50: −log10 of the molar value. In brackets after ≈: the same amount, converted by molar mass. A value given as a limit tells only on which side of the number the result lay.

Chain of Thymidylate synthase (P07607 whole entry): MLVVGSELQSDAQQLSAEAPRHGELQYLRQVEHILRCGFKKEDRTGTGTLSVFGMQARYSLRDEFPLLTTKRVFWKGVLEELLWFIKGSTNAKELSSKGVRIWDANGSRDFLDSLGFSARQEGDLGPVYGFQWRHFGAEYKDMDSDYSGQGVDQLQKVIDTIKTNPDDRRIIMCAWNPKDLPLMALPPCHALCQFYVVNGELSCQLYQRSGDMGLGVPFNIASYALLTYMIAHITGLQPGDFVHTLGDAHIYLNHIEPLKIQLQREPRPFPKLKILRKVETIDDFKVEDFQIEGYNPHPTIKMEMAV

For orientation: solubility means how much of the substance goes into solution per volume. The low end stands for little dissolved substance, the high end for much dissolved substance. As to `C#CCN(Cc1ccc2[nH]c(N)nc(=O)c2c1)c1ccc(C(=O)NC(CCC(=O)O)C(=O)O)cc1` (stereo not drawn), in the series with L1210, the pIC50 was 5.47. Besides, the solubility in series [1] came to 8.6 µg/mL (≈ 18 µM); in series [2], 312 µg/mL (≈ 653 µM).

For `O=C(O)CCC(NC(=O)c1ccc(NCc2ccc3ncnc(O)c3c2)cc1)C(=O)O` (stereo not drawn), in the series on L1210, the pIC50 was 6.40.

For the compound `C#CCN(Cc1ccc2ncnc(O)c2c1)c1ccc(C(=O)NC(CCC(=O)O)C(=O)O)cc1` (stereo not drawn), in the series on L1210, the pIC50 was 6.40. Also, the solubility in series [1] is 43 µg/mL (≈ 93 µM); in series [2], greater than 107000 µg/mL.

As to `CCN(Cc1ccc2nc(N)nc(O)c2c1)c1ccc(C(=O)NC(CCC(=O)O)C(=O)O)cc1` (stereo not drawn), the pIC50 in the series with L1210 was 5.05.

For the compound `CN(Cc1ccc2nc(N)nc(O)c2c1)c1ccc(C(=O)NC(CCC(=O)O)C(=O)O)cc1` (stereo not drawn), the pIC50 in the series with L1210 is 5.35; at Thymidylate synthase it was 6.44.

For the compound `C=CCN(Cc1ccc2ncnc(O)c2c1)c1ccc(C(=O)NC(CCC(=O)O)C(=O)O)cc1` (stereo not drawn), the pIC50 was 5.60 with L1210 and 5.95 on Thymidylate synthase.

Consider `C=CCN(Cc1ccc2nc(N)nc(O)c2c1)c1ccc(C(=O)NC(CCC(=O)O)C(=O)O)cc1` (stereo not drawn), for which the results for the pIC50 in the series on L1210 and on Thymidylate synthase were 5.22 and 6.55, respectively.

On to `CN(Cc1ccc2ncnc(O)c2c1)c1ccc(C(=O)NC(CCC(=O)O)C(=O)O)cc1` (stereo not drawn), for which the pIC50 was 6.05 with L1210 and 5.97 against Thymidylate synthase.

In the case of `Nc1nc(O)c2cc(CNc3ccc(C(=O)NC(CCC(=O)O)C(=O)O)cc3)ccc2n1` (stereo not drawn) [DIDEAZAFOLATE], in the series on L1210, the pIC50 is 5.57.

As to `CCN(Cc1ccc2ncnc(O)c2c1)c1ccc(C(=O)NC(CCC(=O)O)C(=O)O)cc1` (stereo not drawn), the pIC50 in the series with L1210 was 5.57.

Values taken from ChEMBL document CHEMBL1124447, “Quinazoline antifolates inhibiting thymidylate synthase: 2-desamino derivatives with enhanced solubility and potency” (J Med Chem, 1989).
